From ChEMBL document CHEMBL4732088, “Identification and optimization of piperlongumine analogues as potential antioxidant and anti-inflammatory agents via activation of Nrf2” (Eur J Med Chem, 2021)
Calls of active or inactive are those of the source. The rule behind the calls is not given here.

Legend:
PC-12 [1] = assay: (§1) Prevention of H2O2-induced calcium overload in rat PC12 cells assessed as reduction in intracellular free calcium by measuring mean fluorescence intensity at 10 uM pretreated with compound followed by H2O2 addition measured after 24 hrs by Fluo-3AM based fluorescence assay (reference value: 17791.36%); format: functional
BV-2 = assay: Antiinflammatory activity in mouse BV2 cells transfected with control siRNA assessed as reduction in LPS-induced NO production at 20 uM pretreated with compound followed by LPS stimulation for 18 hrs
PC-12 [2] = assay: Neuroprotective activity against H2O2-induced apoptosis in rat PC12 cells assessed as reduction in apoptotic nuclei at 5 to 20 uM pretreated with compound followed by H2O2 addition by Hoechst 33342 staining based fluorescence microscopy analysis; format: functional, cell-based; conditions: dose 5-20 µM
Summary of the method: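 PC12 cells pretreated with compound before H₂O₂ or 6-OHDA; nuclei stained with Hoechst 33342, imaged on a high-content system with phase-contrast views; apoptotic nuclei scored as bright condensed aggregates; n = 3.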

[3] = molecular target: T1, Nuclear factor erythroid 2-related factor 2 (Rattus norvegicus) (UniProt O54968); assay: Activation of Nrf2 in rat PC12 cells assessed as increase in NQO1 protein level at 20 uM after 24 hrs by Western blot analysis; format: cell-based; conditions: PC-12, filed as activator
T1 sequence (whole entry): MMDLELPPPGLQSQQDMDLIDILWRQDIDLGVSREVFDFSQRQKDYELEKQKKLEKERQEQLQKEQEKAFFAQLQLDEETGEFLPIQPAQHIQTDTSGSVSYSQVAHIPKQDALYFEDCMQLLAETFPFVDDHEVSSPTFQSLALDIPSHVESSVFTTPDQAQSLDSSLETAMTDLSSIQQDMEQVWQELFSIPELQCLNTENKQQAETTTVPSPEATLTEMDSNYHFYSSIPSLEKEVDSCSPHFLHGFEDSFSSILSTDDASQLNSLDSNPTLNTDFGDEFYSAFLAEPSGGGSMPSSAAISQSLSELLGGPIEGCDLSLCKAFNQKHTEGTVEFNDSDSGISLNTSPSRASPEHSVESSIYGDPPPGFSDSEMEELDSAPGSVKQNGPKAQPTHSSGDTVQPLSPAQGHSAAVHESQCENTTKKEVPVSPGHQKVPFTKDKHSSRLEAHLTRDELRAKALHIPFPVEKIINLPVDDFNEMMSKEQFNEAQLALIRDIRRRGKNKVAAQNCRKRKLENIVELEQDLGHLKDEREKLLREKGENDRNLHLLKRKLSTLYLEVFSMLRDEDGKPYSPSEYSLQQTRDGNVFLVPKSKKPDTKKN

PC-12 [4] = assay: Protection against 6-OHDA-induced oxidative damage in rat PC12 cells assessed as intracellular ROS level by measuring mean fluorescence intensity at 10 uM pretreated with compound followed by 6-OHDA stimulation by DCFH-DA staining based flow cytometry (reference value: 26327.34); format: functional
PC-12 [5] = assay: Protection against H2O2-induced apoptosis in rat PC12 cells assessed as early apoptotic cells at 20 uM incubated for 24 hrs by annexin V FITC/propidium iodide staining based flow cytometry (reference value: 3.9 %); format: functional
[6] = molecular target: T1, Nuclear factor erythroid 2-related factor 2 (Rattus norvegicus); assay: Activation of Nrf2 in rat PC12 cells assessed as increase in NQO1 protein level after 24 hrs by Western blot analysis; format: cell-based; conditions: PC-12, filed as activator, dose 5-20 µM
Summary of the method: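 PC12 cells treated with compound for 24 h at rising concentrations; NQO1, HO-1, TrxR1, GCLM, GCLC protein detected by Western blot.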

PC-12 [7] = assay: Protection against 6-OHDA-induced mitochondrial dysfunction in rat PC12 cells assessed as change in mitochondrial membrane potential at 5 uM pretreated with compound followed by 6-OHDA addition by JC-1 staining based flow cytometry (reference value: 73.2 %); format: functional
Summary of the method: (§2)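 Mitochondrial membrane potential in PC12 cells pretreated with compound (5, 10, 20 μM), then exposed to H₂O₂ (200 μM) or 6-OHDA (150 μM). JC-1 staining, red-to-green fluorescence shift read by flow cytometry. Mean ± SD, n = 3.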

[8] = molecular target: T2, Nuclear factor erythroid 2-related factor 2 (Mus musculus) (UniProt Q60795); assay: Activation of Nrf2 in mouse BV2 cells assessed as upregulation of GCLC protein expression after 24 hrs by Western blot analysis; format: cell-based; conditions: BV-2, filed as activator, dose 5-20 µM
T2 sequence (whole entry): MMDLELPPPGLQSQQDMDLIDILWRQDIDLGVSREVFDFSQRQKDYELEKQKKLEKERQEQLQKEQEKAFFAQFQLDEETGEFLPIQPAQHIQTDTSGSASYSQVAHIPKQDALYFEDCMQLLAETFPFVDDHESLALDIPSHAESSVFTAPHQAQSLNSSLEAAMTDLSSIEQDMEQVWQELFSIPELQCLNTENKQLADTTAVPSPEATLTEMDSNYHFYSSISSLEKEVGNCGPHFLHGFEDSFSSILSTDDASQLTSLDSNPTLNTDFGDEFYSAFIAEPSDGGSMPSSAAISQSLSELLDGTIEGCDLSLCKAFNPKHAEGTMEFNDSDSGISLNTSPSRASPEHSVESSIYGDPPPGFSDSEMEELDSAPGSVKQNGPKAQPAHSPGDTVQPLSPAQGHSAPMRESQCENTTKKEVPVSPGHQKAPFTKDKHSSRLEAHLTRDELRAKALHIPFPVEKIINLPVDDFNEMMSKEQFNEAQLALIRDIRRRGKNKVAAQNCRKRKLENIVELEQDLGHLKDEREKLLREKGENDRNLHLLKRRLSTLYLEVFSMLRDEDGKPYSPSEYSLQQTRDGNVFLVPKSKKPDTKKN
Summary of the method: (§3)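 BV2 microglia exposed to compound for 24 h over a concentration series; Nrf2, NQO1, HO-1, TrxR1, GCLM and GCLC protein levels read by Western blot.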

PC-12 [9] = assay: Protection against H2O2-induced mitochondrial dysfunction in rat PC12 cells assessed as change in mitochondrial membrane potential loss at 10 uM pretreated with compound followed by H2O2 addition by JC-1 staining based flow cytometry (reference value: 21.3 %); format: functional; summary of the method: as §2
[10] = molecular target: T2, Nuclear factor erythroid 2-related factor 2 (Mus musculus); assay: Activation of Nrf2 in mouse BV2 cells assessed as upregulation of NQO-1 protein expression after 24 hrs by Western blot analysis; format: cell-based; conditions: BV-2, filed as activator, dose 5-20 µM; summary of the method: as §3
[11] = Effective permeability of compound by PAMPA-BBB assay; format: ADME; conditions: read-out: Peff
PC-12 [12] = assay: as §1, with “6-OHDA-induced” for “H2O2-induced”, “6-OHDA” for “H2O2”, “6708.18%)” for “17791.36%)”; format: functional
[13] = molecular target: T1, Nuclear factor erythroid 2-related factor 2 (Rattus norvegicus); assay: Activation of Nrf2 in rat PC12 cells assessed as increase in TrxR1 protein level at 20 uM after 24 hrs by Western blot analysis; format: cell-based; conditions: PC-12, filed as activator
PC-12 [14] = assay: Protection against 6-OHDA-induced oxidative damage in rat PC12 cells assessed as intracellular ROS level by measuring mean fluorescence intensity at 20 uM pretreated with compound followed by 6-OHDA stimulation by DCFH-DA staining based flow cytometry (reference value: 26327.34); format: functional
PC-12 [15] = assay: Protection against H2O2-induced mitochondrial dysfunction in rat PC12 cells assessed as change in mitochondrial membrane potential loss at 5 uM pretreated with compound followed by H2O2 addition by JC-1 staining based flow cytometry (reference value: 21.3 %); format: functional; summary of the method: as §2

For `CCN(C)C(=O)N1CCN(C(=O)/C=C/c2ccc(F)cc2)C1=O`, the Flu intensity (PC-12 [1]) was 7793.41, the Activity (BV-2) was “Active” and the Activity (PC-12 [2]) was “Active”. The Activity [3] was “Active”, the Flu intensity (PC-12 [4]) was 12110.88 and the Activity (PC-12 [5]) was 2.3%. For the same compound, the Activity [6] was “Dose-dependent effect”, the Activity (PC-12 [7]) was 79.4% and the Activity [8] was “Dose-dependent effect”. For the same compound, the Activity (PC-12 [9]) was 9.7%, the Activity [10] was “Dose-dependent effect” and the Papp [11] was 67.8 nm/s. The Flu intensity (PC-12 [12]) was 4204.33, the Activity [13] was “Active” and the Flu intensity (PC-12 [14]) was 9730. The Activity (PC-12 [15]) was 13.2%.
